Experiments:
[1] = species on record: Homo sapiens; assay: Selectivity for human NTMT2 over human GLP at 100 uM
In short: (§1)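 Single-point panel screen against 41 PKMTs, PRMTs, DNMTs and NTMT1/2. Each compound was tested at 100 µM, in duplicate (n=2).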

[2] = species on record: Homo sapiens; assay: Selectivity for human NTMT2 over human SUV39H1 at 100 uM; in short: as §1
[3] = species on record: Homo sapiens; assay: Selectivity for human NTMT2 over human PRDMT5/MEP50 complex at 100 uM; in short: as §1
[4] = species on record: Homo sapiens; assay: Selectivity for human NTMT2 over human NSD2 T1150A mutant at 100 uM; in short: as §1
[5] = species on record: Homo sapiens; assay: Selectivity for human NTMT1 over human DNMT3a at 100 uM
In short: (§2)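 Panel of 41 PKMTs, PRMTs, DNMTs and NTMT1/2, tested at 100 µM compound in duplicate (n=2).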

[6] = species on record: Homo sapiens; assay: Selectivity for human NTMT1 over human EZH1 complex at 100 uM; in short: as §2
[7] = species on record: Homo sapiens; assay: Selectivity for human NTMT1 over human NSD2 at 100 uM; in short: as §2
[8] = species on record: Homo sapiens; assay: Selectivity for human NTMT1 over human EZH2 complex Y641F mutant at 100 uM; in short: as §2
[9] = target: N-terminal Xaa-Pro-Lys N-methyltransferase 2 (Homo sapiens, UniProt Q5VVY1); assay: Binding affinity to recombinant human full-length His6-tagged NTMT2 by ITC assay
In short: (§3)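 ITC at 25 °C. Purified protein (NTMT1 for line 1, NTMT2 for line 2) in 20 mM Tris-HCl pH 7.5, 150 mM NaCl, 0.5 mM TCEP at 30–50 µM final. Compound at 0.5–1 mM in the same buffer, titrated in as 26 injections of 10 µl, 180 s apart, reference power 15 µcal/sec.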

[10] = species on record: Homo sapiens; assay: Selectivity for human NTMT1 over human PRDMT5/MEP50 complex at 100 uM; in short: as §2
[11] = species on record: Homo sapiens; assay: Selectivity for human NTMT2 over human EZH1 complex at 100 uM; in short: as §1
[12] = species on record: Homo sapiens; assay: Selectivity for human NTMT2 over human SMYD2 at 100 uM; in short: as §1
[13] = species on record: Homo sapiens; assay: Selectivity for human NTMT1 over human NSD2 T1150A mutant at 100 uM; in short: as §2
[14] = target: T1, N-terminal Xaa-Pro-Lys N-methyltransferase 1 (Homo sapiens, UniProt Q9BV86); assay: Binding affinity to recombinant human full-length His6-tagged NTMT1 (1 to 222 residues) by ITC assay; in short: as §3
T1 sequence (Q9BV86 whole entry): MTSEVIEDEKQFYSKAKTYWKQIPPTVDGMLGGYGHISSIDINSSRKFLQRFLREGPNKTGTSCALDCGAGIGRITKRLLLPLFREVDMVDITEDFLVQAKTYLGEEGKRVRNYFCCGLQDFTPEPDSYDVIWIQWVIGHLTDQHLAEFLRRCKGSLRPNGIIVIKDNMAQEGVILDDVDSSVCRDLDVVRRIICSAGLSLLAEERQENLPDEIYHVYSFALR

[15] = species on record: Homo sapiens; assay: Selectivity for human NTMT2 over human SUV39H at 100 uM; in short: as §1
[16] = species on record: Homo sapiens; assay: Selectivity for human NTMT2 over human PRDMT5 at 100 uM; in short: as §1
[17] = species on record: Homo sapiens; assay: Selectivity for human NTMT2 over human MLL3 complex at 100 uM; in short: as §1
[18] = species on record: Homo sapiens; assay: Selectivity for human NTMT2 over human DNMT1 at 100 uM; in short: as §1
[19] = species on record: Homo sapiens; assay: Selectivity for human NTMT1 over human ASH1L at 100 uM; in short: as §2
[20] = species on record: Homo sapiens; assay: Selectivity for human NTMT1 over human DOT1L at 100 uM; in short: as §2
[21] = species on record: Homo sapiens; assay: Selectivity for human NTMT2 over human SMYD1 at 100 uM; in short: as §1
[22] = species on record: Homo sapiens; assay: Selectivity for human NTMT1 over human PRDM9 at 100 uM; in short: as §2
[23] = species on record: Homo sapiens; assay: Selectivity for human NTMT1 over human PRDMT1 at 100 uM; in short: as §2
[24] = species on record: Homo sapiens; assay: Selectivity for human NTMT2 over human DNMT3b at 100 uM; in short: as §1
[25] = species on record: Homo sapiens; assay: Selectivity for human NTMT2 over human PRDMT8 at 100 uM; in short: as §1
[26] = species on record: Homo sapiens; assay: Selectivity for human NTMT1 over human SET7/9 at 100 uM; in short: as §2
[27] = species on record: Homo sapiens; assay: Selectivity for human NTMT2 over human DOT1L at 100 uM; in short: as §1
[28] = species on record: Homo sapiens; assay: Selectivity for human NTMT1 over human SUV39H at 100 uM; in short: as §2
[29] = species on record: Homo sapiens; assay: Selectivity for human NTMT1 over human MLL4 complex at 100 uM; in short: as §2
[30] = species on record: Homo sapiens; assay: Selectivity for human NTMT2 over human PRDMT4 at 100 uM; in short: as §1
[31] = species on record: Homo sapiens; assay: Selectivity for human NTMT2 over human SETD2 at 100 uM; in short: as §1
[32] = species on record: Homo sapiens; assay: Selectivity for human NTMT1 over human NSD1 at 100 uM; in short: as §2
[33] = species on record: Homo sapiens; assay: Selectivity for human NTMT2 over human SUV420H1TV2 at 100 uM; in short: as §1
[34] = species on record: Homo sapiens; assay: Selectivity for human NTMT2 over human PRDMT7 at 100 uM; in short: as §1
[35] = species on record: Homo sapiens; assay: Selectivity for human NTMT1 over human PRDMT5 at 100 uM; in short: as §2
[36] = species on record: Homo sapiens; assay: Selectivity for human NTMT1 over human DNMT3b/3L at 100 uM; in short: as §2
[37] = species on record: Homo sapiens; assay: Selectivity for human NTMT2 over human SET7/9 at 100 uM; in short: as §1
[38] = species on record: Homo sapiens; assay: Selectivity for human NTMT1 over human PRDMT6 at 100 uM; in short: as §2
[39] = species on record: Homo sapiens; assay: Selectivity for human NTMT2 over human NSD2 at 100 uM; in short: as §1
[40] = species on record: Homo sapiens; assay: Selectivity for human NTMT2 over human EZH2 complex at 100 uM; in short: as §1
[41] = target: T1, N-terminal Xaa-Pro-Lys N-methyltransferase 1; assay: Inhibition of recombinant human full-length His6-tagged NTMT1 (1 to 222 residues) expressed in Escherichia coli BL21-CodonPlus(DE3)-RIL competent cells pre-incubated for 10 mins in presence of SAM and SAHH before RCC1-6 addition and measured after 15 mins by fluorescence based SAHH-coupled assay
In short: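 Pre-incubated 10 min at 37 °C, then started with RCC1-6 (10 µL of 50 µM stock in 100 µL). Line 11 screened at 30 µM; line 12 used 0–100 µM three-fold series, four-parameter fit. Triplicate.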

[42] = species on record: Homo sapiens; assay: Selectivity for human NTMT2 over human PRDMT3 at 100 uM; in short: as §1
[43] = species on record: Homo sapiens; assay: Selectivity for human NTMT2 over human MLL4 complex at 100 uM; in short: as §1
[44] = Drug penetration in human HCT116 cells at 100 uM by MALDI-MS analysis; type: ADME, cell-based; details: hct-116, 100 µM
In short: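 HCT116 cells in McCoy's 5A with 10% FBS and 1% antibiotic-antimycotic, seeded at 0.1 × 10^6 cells/mL in 24-well plates and held overnight at 37 °C, 5% CO2. Compound added for the specified time, with TAT peptide as control. Cells washed three times with PBS, lysed by two snap-freezes in liquid nitrogen, and the lysate checked for compound by MALDI with DHB matrix.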

[45] = species on record: Homo sapiens; assay: Selectivity for human NTMT2 over human SET1b complex at 100 uM; in short: as §1
[46] = species on record: Homo sapiens; assay: Selectivity for human NTMT1 over human PRDMT8 at 100 uM; in short: as §2

Sequence of N-terminal Xaa-Pro-Lys N-methyltransferase 2 (Q5VVY1 whole entry): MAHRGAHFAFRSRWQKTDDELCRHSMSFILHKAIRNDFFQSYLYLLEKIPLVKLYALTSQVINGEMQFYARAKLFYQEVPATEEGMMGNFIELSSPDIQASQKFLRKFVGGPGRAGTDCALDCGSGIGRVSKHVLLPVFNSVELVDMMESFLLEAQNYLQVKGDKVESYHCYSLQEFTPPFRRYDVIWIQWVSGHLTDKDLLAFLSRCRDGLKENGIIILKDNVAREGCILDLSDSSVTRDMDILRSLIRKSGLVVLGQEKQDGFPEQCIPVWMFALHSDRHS

Structure (SMILES): N=C(N)NCCC[C@H](NC(=O)[C@H](CCCCN)NC(=O)[C@@H]1CCCN1C(=O)Cc1ccc(O)cc1)C(N)=O
- Selectivity ratio [1]: > 100
- Selectivity ratio [2]: > 100
- Selectivity ratio [3]: > 100
- Selectivity ratio [4]: > 100
- Selectivity ratio [5]: > 100
- Selectivity ratio [6]: > 100
- Selectivity ratio [7]: > 100
- Selectivity ratio [8]: > 100
- Kd [9]: 3.7 µM
- Selectivity ratio [10]: > 100
- Selectivity ratio [11]: > 100
- Selectivity ratio [12]: > 100
- Selectivity ratio [13]: > 100
- Kd [14]: 3 µM
- Selectivity ratio [15]: > 100
- Selectivity ratio [16]: > 100
- Selectivity ratio [17]: > 100
- Selectivity ratio [18]: > 100
- Selectivity ratio [19]: > 100
- Selectivity ratio [20]: > 100
- Selectivity ratio [21]: > 100
- Selectivity ratio [22]: > 100
- Selectivity ratio [23]: > 100
- Selectivity ratio [24]: > 100
- Selectivity ratio [25]: > 100
- Selectivity ratio [26]: > 100
- Selectivity ratio [27]: > 100
- Selectivity ratio [28]: > 100
- Selectivity ratio [29]: > 100
- Selectivity ratio [30]: > 100
- Selectivity ratio [31]: > 100
- Selectivity ratio [32]: > 100
- Selectivity ratio [33]: > 100
- Selectivity ratio [34]: > 100
- Selectivity ratio [35]: > 100
- Selectivity ratio [36]: > 100
- Selectivity ratio [37]: > 100
- Selectivity ratio [38]: > 100
- Selectivity ratio [39]: > 100
- Selectivity ratio [40]: > 100
- IC50 [41]: 890 nM
- Selectivity ratio [42]: > 100
- Selectivity ratio [43]: > 100
- Drug uptake [44]: Not Active
- Selectivity ratio [45]: > 100
- Selectivity ratio [46]: > 100
